Laboratory results: ChEMBL document CHEMBL1147111, “In vitro and in vivo activities of synthetic trioxolanes against major human schistosome species” (Antimicrob Agents Chemother, 2007)
Calls of active or inactive are those of the source. No cut-off for these calls is given here.

Experiments:
Schistosoma mansoni [1] = experiment: Antischistosomal activity against NMRI mouse juvenile Schistosoma mansoni infection model assessed as reduction of total worm burden at 200 mg/kg, po after 28 days; format: functional; design: scale not given: the % may be the effect or the level left
Summary of the method: (§1)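 Juvenile-infection model: mice carrying Liberian-strain S. mansoni got one oral dose at day 21 postinfection, as a suspension in 7% Tween 80/3% ethanol. There were 3–5 per group, plus untreated controls. Necropsy by exsanguination followed 28 days after treatment. Liver and mesenteric-vein worms were collected, sexed and counted. Total and female burden reductions were calculated versus controls, with Kruskal-Wallis testing.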

Schistosoma mansoni [2] = experiment: Antischistosomal activity against NMRI mouse juvenile Schistosoma mansoni infection model assessed as reduction of female worm burden at 200 mg/kg, po after 28 days; format: functional; design: scale not given: the % may be the effect or the level left; summary of the method: as §1
Schistosoma mansoni [3] = experiment: Antischistosomal activity against NMRI mouse juvenile Schistosoma mansoni infection model assessed as number of cured mouse at 200 mg/kg, po after 28 days; format: functional, organism-based; design: dose 200 mg/kg; summary of the method: as §1
Schistosoma mansoni [4] = experiment: Antischistosomal activity against NMRI mouse adult Schistosoma mansoni infection model assessed as reduction of total worm burden at 400 mg/kg, po after 28 days; format: functional; design: scale not given: the % may be the effect or the level left
Summary of the method: (§2)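 Mice with a Liberian-strain S. mansoni infection were dosed at 49 days postinfection with a single oral dose of compound suspended in 7% Tween 80/3% ethanol. Groups held 3–5 animals, with untreated controls. At 28 days posttreatment, animals were killed by bleeding. Worms in liver and mesenteric veins were removed, sexed and counted. Reductions were calculated against controls and tested by Kruskal-Wallis.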

Schistosoma mansoni [5] = experiment: Antischistosomal activity against NMRI mouse adult Schistosoma mansoni infection model assessed as reduction of female worm burden at 400 mg/kg, po after 28 days; format: functional; design: scale not given: the % may be the effect or the level left; summary of the method: as §2
Schistosoma mansoni [6] = experiment: Antischistosomal activity against NMRI mouse adult Schistosoma mansoni infection model assessed as number of cured mouse at 400 mg/kg, po after 28 days; format: functional, organism-based; design: dose 400 mg/kg; summary of the method: as §2
Schistosoma mansoni [7] = experiment: Antischistosomal activity against Schistosoma mansoni assessed as worm death at 20 ug/ml after 24 hrs; format: functional, organism-based
Summary of the method: (§3)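 Adult S. mansoni (Liberian strain, 49-day-old) were held two males and two females per well, in duplicate, in Hanks' balanced salt solution with 20% calf serum, 300 IU/ml penicillin and 300 μg/ml streptomycin. Drug was given at 20 μg/ml final from a 1 mg/ml stock in 60% DMSO; solvent control was 1.2% DMSO. Incubation was at 37°C in 5% CO2. Worms were scored under a dissecting microscope at 24, 48 and 72 h for death, motor activity and tegument.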

Schistosoma mansoni [8] = experiment: Antischistosomal activity against Schistosoma mansoni assessed as worm death at 20 ug/ml after 72 hrs; format: functional, organism-based; summary of the method: as §3
Schistosoma mansoni [9] = experiment: Reduction of motor activity of Schistosoma mansoni at 20 ug/ml after 72 hrs; format: functional, organism-based; summary of the method: as §3
Schistosoma mansoni [10] = experiment: Tegumental alteration in Schistosoma mansoni at 20 ug/ml after 72 hrs; format: functional, organism-based; summary of the method: as §3
Mus musculus = experiment: Toxicity in NMRI mouse with adult Schistosoma mansoni infection at 400 mg/kg, po after 48 to 96 hrs; format: organism-based; design: dose 400 mg/kg, route oral; conditions: in vivo
Summary of the method: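 Mice carrying a 49-day S. mansoni (Liberian strain) infection were given a single oral 400 mg/kg dose as a suspension in 7% Tween 80/3% ethanol. Deaths occurring 48–96 h after treatment were recorded.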

Schistosoma mansoni [11] = experiment: Antischistosomal activity against Syrian golden hamster juvenile Schistosoma mansoni infection model assessed as reduction of total worm burden at 50 mg/kg, po after 28 days; format: functional; design: scale not given: the % may be the effect or the level left
Summary of the method: (§4)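 Hamsters infected with Liberian-strain S. mansoni were treated once orally at 21 days (juvenile lines) or 49 days (adult lines) postinfection. Doses were 50, 100 or 200 mg/kg, in 7% Tween 80/3% ethanol suspension. Groups had 3–4 animals, with untreated controls. After 28 days, animals were bled out. Worms from liver and mesenteric veins were sexed and counted, and cures and burden reductions versus controls were recorded (Kruskal-Wallis).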

Schistosoma mansoni [12] = experiment: Antischistosomal activity against Syrian golden hamster juvenile Schistosoma mansoni infection model assessed as reduction of female worm burden at 50 mg/kg, po after 28 days; format: functional; design: scale not given: the % may be the effect or the level left; summary of the method: as §4
Schistosoma mansoni [13] = experiment: Antischistosomal activity against Syrian golden hamster juvenile Schistosoma mansoni infection model assessed as reduction of total worm burden at 100 mg/kg, po after 28 days; format: functional; design: scale not given: the % may be the effect or the level left; summary of the method: as §4
Schistosoma mansoni [14] = experiment: Antischistosomal activity against Syrian golden hamster juvenile Schistosoma mansoni infection model assessed as reduction of female worm burden at 100 mg/kg, po after 28 days; format: functional; design: scale not given: the % may be the effect or the level left; summary of the method: as §4
Schistosoma mansoni [15] = experiment: Antischistosomal activity against Syrian golden hamster juvenile Schistosoma mansoni infection model assessed as reduction of total worm burden at 200 mg/kg, po after 28 days; format: functional; design: scale not given: the % may be the effect or the level left; summary of the method: as §4
Schistosoma mansoni [16] = experiment: Antischistosomal activity against Syrian golden hamster juvenile Schistosoma mansoni infection model assessed as reduction of female worm burden at 200 mg/kg, po after 28 days; format: functional; design: scale not given: the % may be the effect or the level left; summary of the method: as §4
Schistosoma mansoni [17] = experiment: Antischistosomal activity against Syrian golden hamster adult Schistosoma mansoni infection model assessed as reduction of total worm burden at 50 mg/kg, po after 28 days; format: functional; design: scale not given: the % may be the effect or the level left; summary of the method: as §4
Schistosoma mansoni [18] = experiment: Antischistosomal activity against Syrian golden hamster adult Schistosoma mansoni infection model assessed as reduction of female worm burden at 50 mg/kg, po after 28 days; format: functional; design: scale not given: the % may be the effect or the level left; summary of the method: as §4
Schistosoma mansoni [19] = experiment: Antischistosomal activity against Syrian golden hamster adult Schistosoma mansoni infection model assessed as reduction of total worm burden at 100 mg/kg, po after 28 days; format: functional; design: scale not given: the % may be the effect or the level left; summary of the method: as §4
Schistosoma mansoni [20] = experiment: Antischistosomal activity against Syrian golden hamster adult Schistosoma mansoni infection model assessed as reduction of female worm burden at 100 mg/kg, po after 28 days; format: functional; design: scale not given: the % may be the effect or the level left; summary of the method: as §4
Schistosoma mansoni [21] = experiment: Antischistosomal activity against Syrian golden hamster adult Schistosoma mansoni infection model assessed as reduction of female worm burden at 200 mg/kg, po after 28 days; format: functional; design: scale not given: the % may be the effect or the level left; summary of the method: as §4
Schistosoma mansoni [22] = experiment: Antischistosomal activity against Syrian golden hamster juvenile Schistosoma mansoni infection model assessed as number of cured mouse at 50 mg/kg, po after 28 days; format: functional, organism-based; design: dose 50 mg/kg; summary of the method: as §4
Schistosoma mansoni [23] = experiment: Antischistosomal activity against Syrian golden hamster juvenile Schistosoma mansoni infection model assessed as number of cured mouse at 100 mg/kg, po after 28 days; format: functional, organism-based; design: dose 100 mg/kg; summary of the method: as §4
Schistosoma mansoni [24] = experiment: Antischistosomal activity against Syrian golden hamster adult Schistosoma mansoni infection model assessed as number of cured mouse at 50 mg/kg, po after 28 days; format: functional, organism-based; design: dose 50 mg/kg; summary of the method: as §4
Schistosoma mansoni [25] = experiment: Antischistosomal activity against Syrian golden hamster adult Schistosoma mansoni infection model assessed as number of cured mouse at 100 mg/kg, po after 28 days; format: functional, organism-based; design: dose 100 mg/kg; summary of the method: as §4
Schistosoma mansoni [26] = experiment: Antischistosomal activity against Syrian golden hamster adult Schistosoma mansoni infection model assessed as number of cured mouse at 200 mg/kg, po after 28 days; format: functional, organism-based; design: dose 200 mg/kg; summary of the method: as §4

SMILES	Activity (Schistosoma mansoni [1])	Activity (Schistosoma mansoni [2])	Activity (Schistosoma mansoni [3])	Activity (Schistosoma mansoni [4])	Activity (Schistosoma mansoni [5])	Activity (Schistosoma mansoni [6])	further results
C1CCC2(CC1)COC1(OO2)C2CC3CC(C2)CC1C3 (centres undefined)	5.4%	3.9%	inactive				
C1CCC2(CC1)OOC1(O2)C2CC3CC(C2)CC1C3 (centres undefined)	82%	79.2%	inactive	29.1%	29.3%	inactive	
C1CCC2(CC1)COC1(O2)C2CC3CC(C2)CC1C3 (centres undefined)	0%	0%	inactive				
NC[C@H]1CC[C@]2(CC1)OOC1(O2)C2CC3CC(C2)CC1C3 (some centres undefined)	85%	83.7%	inactive	16.6%	25%		Activity (Schistosoma mansoni [7]): inactive; Activity (Schistosoma mansoni [8]): Active; Activity (Schistosoma mansoni [9]): inactive; Activity (Schistosoma mansoni [10]): Active; Activity (Mus musculus): Toxic
Oc1ccc([C@H]2CC[C@]3(CC2)OO[C@]2(O3)C3CC4CC(C3)CC2C4)cc1	95.4%	96.2%	inactive	52.2%	64.9%	inactive	Activity (Schistosoma mansoni [11]): 82.7%; Activity (Schistosoma mansoni [12]): 78.7%; Activity (Schistosoma mansoni [13]): 84%; Activity (Schistosoma mansoni [14]): 80.5%; Activity (Schistosoma mansoni [15]): 86.5%; Activity (Schistosoma mansoni [16]): 86.4%; Activity (Schistosoma mansoni [17]): 46.6%; Activity (Schistosoma mansoni [18]): 36.7%; Activity (Schistosoma mansoni [19]): 52.4%; Activity (Schistosoma mansoni [20]): 41.2%; Activity (Schistosoma mansoni [21]): 69.7%; Activity (Schistosoma mansoni [22]): inactive; Activity (Schistosoma mansoni [23]): inactive; Activity (Schistosoma mansoni [24]): inactive; Activity (Schistosoma mansoni [25]): inactive; Activity (Schistosoma mansoni [26]): inactive
